Experimental data pooled from the literature.
Target: Serine/threonine-protein kinase MRCK beta (CDC42BPB, Homo sapiens, UniProt Q9Y5S2)

read-out | method | concentration | remaining binding [%] | Structure (SMILES)
binding |  | 1 µM | 100 | COc1ccnn2ncc(-c3ccnc(N(C)C)n3)c12
binding | competition with immobilised ligand | 0.1 µM | 89 | C[C@@H](c1ccc(-n2cnc3c(N)ncnc32)cc1)N1CCc2nn(C)c(Cc3ccccc3)c2C1=O
binding |  | 1 µM | 86 | CN(c1nccc(-c2cnn3ncccc23)n1)C1CC1
cell-free assay | competition with immobilised ligand | 5 µM | 100 | COc1ncc2cc3ccccc3nc2c1C#N
binding | competition with immobilised ligand | 1 µM | 99 | COc1cnc(Nc2cccc(S(N)(=O)=O)c2)nc1N1CCN(c2ccccc2)CC1
binding | competition with immobilised ligand | 1 µM | 56 | O=C(c1ccc(Nc2ncc(Cl)c(-c3cc4ccccc4s3)n2)cc1)N1CCC(N2CCCC2)CC1
binding |  | 1 µM | 97 | CC1CCCN1c1nccc(-c2cnn3ncccc23)n1 (stereo not drawn)
cell-free assay | competition with immobilised ligand | 1 µM | 100 | C[C@H](NC(=O)c1cnc2n1[C@](C)(Cc1ccc(C#N)cc1)C(=O)N2c1cc(Cl)c(F)c(Cl)c1)C(=O)NC1(c2ccccn2)CC1
binding | competition with immobilised ligand | 1 µM | 100 | COc1cnc(Nc2cccc(S(N)(=O)=O)c2)nc1N1CCN(c2ccccc2)C(=O)C1
binding | competition with immobilised ligand | 1 µM | 100 | O=C(c1ccc(Nc2nccc(-c3cc4ccccc4s3)n2)cc1)N1CCC(N2CCCC2)CC1
binding | competition with immobilised ligand | 1 µM | 95 | O=C(NCC1CCOCC1)c1n[nH]cc1NC(=O)c1c(F)cccc1F
cell-free assay | competition with immobilised ligand | 1 µM | 100 | O=C(O)c1cc(-c2ccc(C3CCNCC3)cc2)c2ccc(-c3ccc(C(F)(F)F)cc3)cc2c1
binding |  | 1 µM | 63 | CN(CCCC(F)(F)F)c1nccc(-c2cnn3ncccc23)n1
cell-free assay | competition with immobilised ligand | 0.1 µM | 99 | CC(C)CC(=O)N1CCc2nc(-c3ccc(Br)cc3)nc(N(C)Cc3ccccc3)c2C1
binding |  | 1 µM | 100 | N[C@@H]1CCN(c2nccc(-c3cnn4ncccc34)n2)C1
cell-free assay | competition with immobilised ligand | 1 µM | 100 | O=C(Nc1cccnn1)N1CC(C/C=C/c2cncc(Oc3ccc(C(F)(F)F)cn3)n2)C1
binding |  | 1 µM | 100 | CN(C)c1ncc(F)c(-c2cnn3ncccc23)n1
cell-free assay | competition with immobilised ligand | 1 µM | 100 | Cc1nc(C2CCN(C(=O)c3ccc(OC(F)(F)F)cc3N)CC2)c2ncc(N3CCN(C)CC3)cc2n1
cell-free assay | competition with immobilised ligand | 5 µM | 22 | FC(F)(F)Oc1cccc(-c2cnc3ccc(-c4ccncc4)nn23)c1
cell-free assay | competition with immobilised ligand | 0.1 µM | 90 | CNC(=O)c1ccc(Nc2ncc(C(F)(F)F)c(NCc3nccnc3N(C)S(C)(=O)=O)n2)cc1
binding | competition with immobilised ligand | 1 µM | 100 | O=C(NCCCN1CCOCC1)c1ccc(Nc2nccc(-c3cc4ccccc4s3)n2)cc1
